{"source": "paper PMC8255191", "about": "(European Journal of Medicinal Chemistry, 2021)", "key": {"[1]": {"experiment": "Cytotoxicity, CellTiter-Glo 2.0 luminescent cell viability assay", "assay_type": "cell-based", "conditions": "human, Huh7 cells"}, "SARS-CoV-2": {"tested_on": "SARS-CoV-2", "conditions": "SARS-CoV-2, Calu-3; literature value in parenthesis; cited from earlier work"}, "[2]": {"experiment": "ABTS radical decolorization assay", "assay_type": "physicochemical", "conditions": "10 μM-1 mM, 10 min; Fig. 2", "summary_of_the_method": "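ABTS radical cation solution, diluted 1:100 in ethanol to an absorbance of 0.70 (±0.02) at 734 nm, serves as the control solution. Test compound or ascorbic acid reference, dissolved in DMSO at 10 μM, 50 μM, 0.1 mM, 0.2 mM, 0.5 mM or 1 mM, is added. A734 is read after exactly 10 min, and %scavenging = [(A0 − As)/A0] × 100, with the control run in each assay.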"}, "[3]": {"experiment": "Stability towards oxidative stress", "assay_type": "physicochemical", "conditions": "40 mM H2O2 in ethanol, argon atmosphere; data not shown"}, "PR8 H1N1": {"tested_on": "PR8 H1N1", "experiment": "Time-of-addition, In Cell Western of hemagglutinin", "assay_type": "cell-based, Influenza A virus"}, "[4]": {"tested_on": "influenza A virus strains PR8 H1N1, pandemic 2009H1N1, avian Ulster H7N1", "assay_type": "cell-based"}, "DENV": {"tested_on": "DENV", "experiment": "In vitro resistance selection in Huh7 cells, NS3/NS5 population sequencing", "assay_type": "cell-based, Dengue virus serotype 2 (New Guinea C)"}, "ZIKV [5]": {"tested_on": "ZIKV", "experiment": "In vitro resistance selection in Huh7 cells, NS3/NS5 population sequencing", "assay_type": "cell-based, Zika virus (H/PF/2013)"}, "[6]": {"tested_on": "DENV NS3 and NS5 proteins", "assay_type": "cell-based, DENV-2", "conditions": "for expression of NS5 protein: 6i 50 μM (p ≤ 0.0001 at 16 h), Sofosbuvir 100 μM (from 12 h, p ≤ 0.01); for expression of NS3 protein: 6i 50 μM (p ≤ 0.05 at 12 h), Sofosbuvir 100 μM (from 12 h, p ≤ 0.05)"}, "[7]": {"tested_on": "Dengue, Zika, West Nile and Influenza A viruses", "experiment": "Antiviral activity, range over the tested viruses", "assay_type": "cell-based", "conditions": "read-out: IC50 (range over viruses)"}, "[8]": {"molecular_target": "D2pol: polymerase domain of dengue 2 virus (Dengue virus type 2, UniProt P14340)", "experiment": "In vitro polymerase assay", "assay_type": "biochemical", "conditions": "read-out: IC50 D2pol; polymerase activity"}, "[9]": {"molecular_target": "D2 NS5: full length DENV protein (Dengue virus type 2, UniProt P14340)", "experiment": "In vitro polymerase assay", "assay_type": "biochemical, dengue 2 virus", "conditions": "read-out: IC50 D2 NS5, polymerase activity"}, "[10]": {"molecular_target": "ZIKV NS5: full length ZIKV protein (Zika virus, UniProt A0A024B7W1)", "sequence (A0A024B7W1 2521-3423 limits assumed)": "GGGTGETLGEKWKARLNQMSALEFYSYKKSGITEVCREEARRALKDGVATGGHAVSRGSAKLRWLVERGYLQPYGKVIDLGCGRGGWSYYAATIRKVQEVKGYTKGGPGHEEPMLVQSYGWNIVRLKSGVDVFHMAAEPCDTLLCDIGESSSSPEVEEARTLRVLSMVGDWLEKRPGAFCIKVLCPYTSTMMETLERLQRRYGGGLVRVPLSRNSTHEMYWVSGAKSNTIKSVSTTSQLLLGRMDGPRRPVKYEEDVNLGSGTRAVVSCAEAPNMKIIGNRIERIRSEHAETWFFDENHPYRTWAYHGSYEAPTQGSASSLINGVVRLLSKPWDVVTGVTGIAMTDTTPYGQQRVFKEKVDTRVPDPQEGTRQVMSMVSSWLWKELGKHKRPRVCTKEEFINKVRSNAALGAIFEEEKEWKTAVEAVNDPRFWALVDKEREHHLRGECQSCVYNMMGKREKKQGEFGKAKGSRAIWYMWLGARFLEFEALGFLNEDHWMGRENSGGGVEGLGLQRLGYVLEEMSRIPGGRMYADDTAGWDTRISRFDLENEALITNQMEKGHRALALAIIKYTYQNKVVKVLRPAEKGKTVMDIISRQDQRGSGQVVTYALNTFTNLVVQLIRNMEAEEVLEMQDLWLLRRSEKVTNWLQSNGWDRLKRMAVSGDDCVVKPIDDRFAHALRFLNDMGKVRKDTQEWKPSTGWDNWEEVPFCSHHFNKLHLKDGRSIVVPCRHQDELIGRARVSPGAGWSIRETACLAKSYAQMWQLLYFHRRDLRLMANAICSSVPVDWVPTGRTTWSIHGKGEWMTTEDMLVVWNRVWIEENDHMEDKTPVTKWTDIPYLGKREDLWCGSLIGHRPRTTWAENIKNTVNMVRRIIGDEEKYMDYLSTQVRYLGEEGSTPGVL", "experiment": "In vitro polymerase assay", "assay_type": "biochemical", "conditions": "read-out: IC50 ZIKV NS5, polymerase activity"}, "DENV-2 [11]": {"tested_on": "DENV-2", "experiment": "Plaque reduction assay", "assay_type": "cell-based, Dengue virus serotype 2 (New Guinea C)", "conditions": "Dengue virus, DENV2, read-out: DENV-2 IC50"}, "DENV-2 [12]": {"tested_on": "DENV-2", "conditions": "read-out: IC50 DENV-2; cited from earlier work"}, "ZIKV [13]": {"tested_on": "ZIKV", "conditions": "read-out: IC50 ZIKV; cited from earlier work"}}, "note": "“And” between values parts separate entries of the source, which are not always exact repeats. Identical values can stand only once. Like-named read-outs stand apart in the source and are kept apart here."}
{"molecule": "O=C(O)c1cccc(Nc2nc(NCCOc3ccccc3)nc3[nH]cnc23)c1", "note": "[Compound 6m, 3-((2-((2-phenoxyethyl)amino)-9H-purin-6-yl)amino)benzoic acid]", "values": [{"measurement": "CC50", "setting": "[1]", "value": "> 200", "unit": "µM"}]}
{"molecule": "Fc1cccc(Nc2nc(NCCOc3ccccc3)nc3[nH]cnc23)c1", "note": "[Compound 6c, N6-(3-fluorophenyl)-N2-(2-phenoxyethyl)-9H-purine-2,6-diamine]", "values": [{"measurement": "CC50", "setting": "[1]", "value": "> 200", "unit": "µM"}]}
{"molecule": "CCC(CC)COC(=O)[C@H](C)N[P@](=O)(OC[C@H]1O[C@@](C#N)(c2ccc3c(N)ncnn23)[C@H](O)[C@@H]1O)Oc1ccccc1", "note": "[RMD]", "values": [{"measurement": "IC50", "setting": "SARS-CoV-2", "value": 0.28, "unit": "µM"}]}
{"molecule": "COC(=O)c1cccc(Nc2nc(NCCO)nc3[nH]cnc23)c1", "note": "[Compound 6e, Methyl 3-((2-((2-hydroxyethyl)amino)-9H-purin-6-yl)amino)benzoate]", "values": [{"measurement": "CC50", "setting": "[1]", "value": "> 200", "unit": "µM"}]}
{"molecule": "FC(F)(F)c1cccc(Nc2nc(NCCOc3ccccc3)nc3[nH]cnc23)c1", "note": "[Compound 6i, N [2]-(2-phenoxyethyl)-N [6]-(3-(trifluoromethyl)phenyl)-9H-purine-2,6-diamine]", "values": [{"measurement": "CC50", "setting": "[1]", "value": "> 200", "unit": "µM"}, {"measurement": "radical scavenging activity (% inhibition of the ABTS absorbance at 734 nm)", "setting": "[2]", "value": "not observed"}, {"measurement": "stability towards oxidative stress", "setting": "[3]", "value": "stable for days"}, {"measurement": "effect on HA expression", "setting": "PR8 H1N1", "value": "not quite effective"}, {"measurement": "inhibition of viral protein expression", "setting": "[4]", "value": "20–26% and 28–45%"}, {"measurement": "dpi (days post infection to 80% CPE)", "setting": "DENV; 6i 15 μM", "value": 6, "unit": "days"}, {"measurement": "dpi (days post infection to 80% CPE)", "setting": "DENV; 6i 30 μM", "value": 7, "unit": "days"}, {"measurement": "dpi (days post infection to 80% CPE)", "setting": "DENV; 6i 60 μM", "value": 5, "unit": "days"}, {"measurement": "dpi (days post infection to 80% CPE)", "setting": "DENV; 6i 120 μM", "value": "5 days and 9 days"}, {"measurement": "dpi (days post infection to 80% CPE)", "setting": "ZIKV [5]; 6i 15 μM", "value": 8, "unit": "days"}, {"measurement": "dpi (days post infection to 80% CPE)", "setting": "ZIKV [5]; 6i 30 μM", "value": 5, "unit": "days"}, {"measurement": "dpi (days post infection to 80% CPE)", "setting": "ZIKV [5]; 6i 60 μM", "value": 5, "unit": "days"}, {"measurement": "dpi (days post infection to 80% CPE)", "setting": "ZIKV [5]; 6i 120 μM", "value": 5, "unit": "days"}, {"measurement": "expression of NS5 protein", "setting": "[6]", "value": "significantly reduced"}, {"measurement": "expression of NS3 protein", "setting": "[6]", "value": "significantly reduced"}, {"measurement": "MCC NS3/NS5 (Manders' colocalization coefficient)", "setting": "[6]; 6i 50 μM, 16 h post infection, untreated control 0.726 ± 0.135", "value": "0.404 ± 0.106"}, {"measurement": "MCC NS5/NS3 (Manders' colocalization coefficient)", "setting": "[6]; 6i 50 μM, 16 h post infection, untreated control 0.752 ± 0.125", "value": "0.397 ± 0.101"}, {"measurement": "IC50", "setting": "[7]", "value": "0.5 to 5.3", "unit": "µM"}]}
{"molecule": "Fc1cccc(/N=N/c2nc(NCCOc3ccccc3)nc3[nH]cnc23)c1", "note": "[Compound 11a, 6-((3-fluorophenyl)diazenyl)-N-(2-phenoxyethyl)-9H-purin-2-amine]", "values": [{"measurement": "radical scavenging activity (% inhibition of the ABTS absorbance at 734 nm)", "setting": "[2]", "value": "not observed"}, {"measurement": "stability towards oxidative stress", "setting": "[3]", "value": "stable for days"}]}
{"molecule": "Fc1cccc(NNc2nc(NCCOc3ccccc3)nc3[nH]cnc23)c1", "note": "[Compound 10a, 6-(2-(3-fluorophenyl) hydrazinyl)-N-(2-phenoxyethyl)-9H-purin-2-amine]", "values": [{"measurement": "radical scavenging activity (% inhibition of the ABTS absorbance at 734 nm)", "setting": "[2]", "value": "clear concentration-dependent radical scavenging activity"}, {"measurement": "stability towards oxidative stress", "setting": "[3]", "value": "quickly converted into 11a"}]}
{"molecule": "CNc1nc(Nc2cccc(C(=O)OC)c2)c2nc[nH]c2n1", "note": "[Compound 6d, Methyl 3-((2-(methylamino)-9H-purin-6 yl)amino)benzoate]", "values": [{"measurement": "CC50", "setting": "[1]", "value": "> 200", "unit": "µM"}]}
{"molecule": "Nc1ncnc2c1ncn2[C@@H]1O[C@H](COP(=O)(O)OP(=O)(O)OP(=O)(O)O)C[C@H]1O", "note": "[3'dATP]", "values": [{"measurement": "IC50", "setting": "[8]", "value": "0.27 ± 0.03", "unit": "µM"}, {"measurement": "IC50", "setting": "[9]", "value": "0.32 ± 0.05", "unit": "µM"}, {"measurement": "IC50", "setting": "[10]", "value": "1 ± 0.2", "unit": "µM"}]}
{"molecule": "CNc1nc(Nc2cccc(C(=O)O)c2)c2nc[nH]c2n1", "note": "[Compound 6l, 3-((2-(methylamino)-9H-purin-6-yl)amino)benzoic acid]", "values": [{"measurement": "CC50", "setting": "[1]", "value": "> 200", "unit": "µM"}]}
{"molecule": "Oc1ccc(Nc2nc(NCCOc3ccccc3)nc3[nH]cnc23)cc1O", "note": "[Compound 6j, 4-((2-((2-phenoxyethyl)amino)-9H-purin-6-yl)amino)benzene-1,2-diol]", "values": [{"measurement": "CC50", "setting": "[1]", "value": "> 200", "unit": "µM"}]}
{"molecule": "CNc1nc(Nc2cccc(C(F)(F)F)c2)c2nc[nH]c2n1", "note": "[Compound 6g, N2-methyl-N6-(3-(trifluoromethyl)phenyl)-9H-purine-2,6-diamine]", "values": [{"measurement": "CC50", "setting": "[1]", "value": "> 200", "unit": "µM"}]}
{"molecule": "NC(=O)c1ncn([C@@H]2O[C@H](CO)[C@@H](O)[C@H]2O)n1", "note": "[Ribavirin, reference compound]", "values": [{"measurement": "CC50", "setting": "[1]", "value": "> 200", "unit": "µM"}]}
{"molecule": "CC(C)OC(=O)[C@H](C)N[P@](=O)(OC[C@H]1O[C@@H](n2ccc(=O)[nH]c2=O)[C@](C)(F)[C@@H]1O)Oc1ccccc1", "note": "[Sofosbuvir, reference compound]", "values": [{"measurement": "CC50", "setting": "[1]", "value": "> 200", "unit": "µM"}, {"measurement": "IC50", "setting": "DENV-2 [11]", "value": 3.8, "unit": "µM"}, {"measurement": "expression of NS5 protein", "setting": "[6]", "value": "significantly reduced"}, {"measurement": "expression of NS3 protein", "setting": "[6]", "value": "significantly reduced"}]}
{"molecule": "Oc1cccc(Nc2nc(NCCOc3ccccc3)nc3[nH]cnc23)c1", "note": "[Compound 3]", "values": [{"measurement": "IC50", "setting": "DENV-2 [12]", "value": 10, "unit": "µM"}, {"measurement": "IC50", "setting": "ZIKV [13]", "value": 16.7, "unit": "µM"}]}
